In the library only some 4.9% were active in any assay of this set; here they are far more common.
STAT3 blocker – IL-6 driven STAT3 reporter inhibitors, primary screen, U3A cells, luciferase, luminescence, MLSCN library; IL-6 STAT3-luciferase reporter; host cell line lacks STAT1; inhibition, % at 5.5 µM; 190,000 tested, 0.89% active; AID 862, 2007;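 active = inhibition above the mean inhibition across all screened compounds plus 3 SD, cut at about 44% in these data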;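 note: 0% = DMSO only wells and 100% = 100 µM nifuroxazide control wells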
STAT3 activator – IL-6 driven STAT3 reporter potentiators, primary screen, U3A cells, luciferase, luminescence, MLSCN library; IL-6 STAT3-luciferase reporter; 100% = signal with IL-6 EC80 alone; 190,000 tested, 0.91% active; activation (% of control), % at 5.6 µM; AID 871, 2007;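 active = activation above the screen-wide mean of compound activation plus 3 SD, cut at about 130% in these data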;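 note: 0% = background luminescence of wells with medium and substrate only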
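Test system: STAT3-luciferase reporter U3A cells; Detection: reporter luminescence signal; Times: 1 h compound pre-exposure, 6 h IL-6 stimulation, 37 °C; Benchmarks: IL-6-only high control; Also added: IL-6 stimulus at 33 ng/mL final.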
STAT1 activator – STAT1 signaling activators, primary screen, cell-based, HTS, luciferase reporter; NIH 3T3 STAT1-luciferase reporter, IFN-gamma, luminescence; 100% = IFN-gamma alone, no compound; AID 932, 2007; 200,000 tested, 2.6% active; activation (% of control), % at 5.5 µM;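 active = activation above the screen-wide mean activation plus 3 SD, cut at about 130% in these data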;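 note: raw ratio to IFN-gamma control signal so 100% means no change and 0% no light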
APP 5'UTR act – activators of APP 5'UTR luciferase reporter, primary screen, SH-SY5Y cells. 190,000 tested, 1% active. SH-SY5Y APP 5'UTR luciferase reporter, luminescence; zero percent = DMSO vehicle wells. activation, % at 2 µM;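 active = activation above a set limit, based on mean plus 3 SD of controls, cut at about 140% in these data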
NF-kB expr up – activators of NF-kB expression in neurons, primary screen, cell-based, HTS; 190,000 tested, 1.6% active; fold change at 12.5 µM; human neuronal cells, NF-kB reporter expression; hits give high values; in the data active = fold change above about 3.3
STAT1 blocker – STAT1 signaling inhibitors, primary screen, cell-based, HTS, luciferase reporter; NIH 3T3 STAT1-luciferase reporter, IFN-gamma, luminescence; inhibition, % at 5.5 µM; 200,000 tested, 0.35% active; AID 920, 2007;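 active = inhibition above a set limit, the mean inhibition across all tested compounds plus 3 SD, cut at about 34% in these data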;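 note: 0% = IFN-gamma with DMSO and 100% = IFN-gamma with 300 µM nifuroxazide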
The depositor's hits bear a star; . = no result given.

SMILES	STAT3 blocker	STAT3 activator	STAT1 activator	APP 5'UTR act	NF-kB expr up	STAT1 blocker
Cc1ccc(C(=O)Nc2cc([N+](=O)[O-])ccc2F)s1	23	83	104	1	1.4	-5
CC(C)C(OC(=O)c1cccs1)C(=O)NCc1ccccc1 (configuration not stated)	4	101	98	19	1.2	2
CC(Sc1nnc(-c2cccnc2)n1-c1ccccc1F)C(=O)N1CCCc2ccccc21 (configuration not stated)	1	102	99	-4	0.76	1
COC(=O)c1sc(S(=O)(=O)NCCC(=O)O)c(C(=O)OC)c1C	2	106	113	29	0.99	-14
CC(C)OCCCNc1ncnc2c1cnn2-c1ccccc1	27	83	128	194*	6*	-31
CC1(C)CNc2cc([N+](=O)[O-])ccc2S1	5	99	109	-26	1.6	-10
COc1ccc(Nc2nc(C(F)(F)F)nc(C)c2C#N)cc1	-3	101	97	-10	1.1	4
Cc1nc(SCC(O)CO)c([N+](=O)[O-])[nH]1 (configuration not stated)	3	99	102	-1	3.5*	-3
COc1ccc(Nc2ccc3c(c2)=NC2(CCCCC2)[N+]=3[O-])cc1	4	99	121	-49	1.1	-23
COc1cc(/C=N\NC(=O)c2ccc(=O)[nH]n2)cc(OC)c1OC	-16	124	92	-10	3.5*	9
Cc1cccc(/C(N)=N/OC(=O)Cc2ccccc2)c1	6	100	147*	46	1.8	-54
COc1ccc(C(=O)Nc2cc(OC)nc(OC)n2)cc1	27	80	138*	140*	7.2*	-34
Cc1cc(N2CCC(C)CC2)nc2cccc(O)c12	13	96	102	39	4.5*	-2
Cc1ccccc1C(=O)NCCSc1ccccc1	-3	108	129*	92	3.6*	-32
O=S(=O)(NC1CCCC1)c1ccc(S(=O)(=O)N(Cc2cccs2)CC2CCCO2)cc1 (configuration not stated)	-3	104	93	-3	0.78	8
OC[C@@H](O)C1OC2NC(=S)OC2C1O (some centres not stated)	10	94	98	11	1.2	0
O=[N+]([O-])c1ccccc1CSc1nc2ccccc2o1	-21	115	140*	65	2.4	-43
Cc1cccn2cc(-c3cc4ccccc4oc3=O)nc12	37	73	137*	84	3.9*	-43
CCOCCCNC(=O)c1cc(=O)n(Cc2cccc(C)c2)c2ccccc12	8	99	93	-8	0.88	7
OCCC1CN(Cc2cccn2-c2cccnc2)CCN1C1CCCCC1 (configuration not stated)	-2	106	103	-3	.	-5
Cc1cc(C)cc(NC(=O)N2CCN(S(C)(=O)=O)CC2)c1	2	105	107	-12	1.1	-8
CCn1c(/C=C/c2ccccc2)nc2ccccc21	21	86	133*	205*	7*	-37
CCCCCc1ccc(-c2ccc(/C=C/C(=O)O)cc2)nc1	34	71	111	-21	4.6*	-12
O=C(Nc1ccc([N+](=O)[O-])cn1)c1ccc2c(c1)OCO2	10	97	135*	74	2.5	-41
CCOC(=O)C1=C(N)Oc2c(c(=O)[nH]c3ccccc23)C1c1ccccc1 (configuration not stated)	5	97	107	-13	1.3	-1
SMILES	STAT3 blocker	STAT3 activator	STAT1 activator	APP 5'UTR act	NF-kB expr up	STAT1 blocker
CCCCOc1ccc(/C=C/C2=CC(C)(C)NC(=S)N2)cc1OCC	4	101	114	30	1.2	-19
CC(C)Nc1nnc(SCC(=O)Nc2ccc3c(c2)C(=O)c2ccccc2C3=O)s1	1	101	127	112	0.59	-30
O=C(Nc1ccc(C(F)(F)F)cc1)c1ccccc1Br	18	91	129*	30	2.3	-34
Cc1cnc(C(=O)N2CCc3c([nH]c4ccccc34)C2c2ccc(F)cc2)cn1 (configuration not stated)	-12	116	104	-5	0.98	-7
O=C(Nc1cc2c(oc1=O)CCCC2=O)c1ccc(Cl)cc1	16	92	136*	18	1.4	-40
Nc1ccc2nc(-c3cccnc3)[nH]c2c1	5	96	108	.	1.1	-9
Cc1occc1C(=O)Nc1nccs1	8	96	95	8	1	6
O=[N+]([O-])c1cccc2ccc(/C=C/c3ccc(Cl)cc3)nc12	-24	115	113	23	2	-14
COc1cc2c(cc1NC(=O)c1cccc(S(=O)(=O)N(C)C)c1)oc1ccccc12	6	96	134*	20	1.4	-38
Cc1ccc2c(c1)C(O)(CC(=O)/C=C/C=C/c1ccccc1)C(=O)N2 (configuration not stated)	10	92	87	31	1.3	13
O=C(N/N=C1\CCc2ccccc21)c1ccc(O)cc1	16	90	142*	138*	3.3	-50
N/C(=N\OC(=O)c1cccc(Br)c1)c1ccncc1	13	94	127	39	.	-29
COC(=O)c1ccc(C)c(NS(=O)(=O)c2ccc(OC)cc2)c1	-24	120	103	-94	4*	0
O=[N+]([O-])c1ccccc1N/N=C\c1ccccc1Cl	10	97	127	.	3.7*	-30
C(=N\N(c1ccccc1)c1ccccc1)/c1ccc2c(c1)OCO2	-5	108	106	-14	1.1	-6
COCc1nc2sc3c(c2c(=O)[nH]1)CCCC3	8	92	102	-8	1.5	-2
CCOC(=O)CCn1nc(-c2ccc(Cl)cc2)cc1N	12	94	138*	46	2.4	-42
CCn1c(SCC(=O)Nc2nc3ccc(OC)cc3s2)nc2c1c(=O)n(C)c(=O)n2C	14	93	95	27	0.63	6
O=C(NN=C1CCCCCCC1)c1ccccn1	-6	108	119	170*	1.8	-21
COc1ccc(C(=O)Nc2nnc(-c3cccs3)s2)cc1	-72	157*	122	47	3.3*	-23
Cc1ccc(NC(=O)c2ccc(F)cc2)nc1	22	83	132*	77	3.1	-37
CCCCN1C=CC(=C2N=c3cccc([N+](=O)[O-])c3=N2)C=C1	-5	104	111	28	1	-13
Brc1ccc(-c2cnc(-c3cccs3)o2)cc1	3	102	143*	89	2.7	-47

Source: PubChem BioAssay (several laboratories)
